# Experimental data as given in ChEMBL document CHEMBL3627671, “Novel derivatives of nitro-substituted salicylic acids: Synthesis, antimicrobial activity and cytotoxicity” (Bioorg Med Chem, 2015).
# How the values were obtained:
# Type in all cases: functional
# [1] = test system: Mycobacterium tuberculosis; assay: Antimycobacterial activity against Mycobacterium tuberculosis H37Rv 331/88 after 14 days; conditions: H37Rv 331/88, 336 h
# [2] = test system: Mycobacterium tuberculosis; assay: Antimycobacterial activity against Mycobacterium tuberculosis H37Rv 331/88 after 21 days; conditions: H37Rv 331/88, 504 h
# [3] = test system: Mycobacterium avium; assay: Antimycobacterial activity against Mycobacterium avium 330/80 after 14 days; conditions: 330/80, 336 h
# [4] = test system: Mycobacterium avium; assay: Antimycobacterial activity against Mycobacterium avium 330/80 after 21 days; conditions: 330/80, 504 h
# [5] = test system: Mycobacterium kansasii; assay: Antimycobacterial activity against Mycobacterium kansasii 235/80 after 7 days; conditions: 235/80, 168 h
# Summary of the method: (§1)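 Šula's semisynthetic medium micromethod at 37 °C, read after 7, 14 and 21 days. The 1.0 McFarland suspension was diluted 10^-4. MIC determined. 6509/96 is a clinical isolate.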
# [6] = test system: Mycobacterium kansasii; assay: Antimycobacterial activity against Mycobacterium kansasii 235/80 after 14 days; conditions: 235/80, 336 h; summary of the method: as §1
# [7] = test system: Mycobacterium kansasii; assay: Antimycobacterial activity against Mycobacterium kansasii 235/80 after 21 days; conditions: 235/80, 504 h; summary of the method: as §1
# [8] = test system: Mycobacterium kansasii; assay: Antimycobacterial activity against Mycobacterium kansasii 6509/96 after 7 days; conditions: 6509/96, 168 h; summary of the method: as §1
# [9] = test system: Mycobacterium kansasii; assay: Antimycobacterial activity against Mycobacterium kansasii 6509/96 after 14 days; conditions: 6509/96, 336 h; summary of the method: as §1
# [10] = test system: Mycobacterium kansasii; assay: Antimycobacterial activity against Mycobacterium kansasii 6509/96 after 21 days; conditions: 6509/96, 504 h; summary of the method: as §1
# [11] = test system: Staphylococcus aureus; assay: Antibacterial activity against Staphylococcus aureus CCM 4516/08 after 24 hrs by microdilution broth method; conditions: CCM 4516/08, 24 h
# [12] = test system: Staphylococcus aureus; assay: Antibacterial activity against Staphylococcus aureus CCM 4516/08 after 48 hrs by microdilution broth method; conditions: CCM 4516/08, 48 h
# [13] = test system: Staphylococcus aureus; assay: Antibacterial activity against methicillin-resistant Staphylococcus aureus H 5996/08 after 24 hrs by microdilution broth method; conditions: H 5996/08, 24 h
# [14] = test system: Staphylococcus aureus; assay: Antibacterial activity against methicillin-resistant Staphylococcus aureus H 5996/08 after 48 hrs by microdilution broth method; conditions: H 5996/08, 48 h
# [15] = test system: Staphylococcus epidermidis; assay: Antibacterial activity against Staphylococcus epidermidis H 6966/08 after 24 hrs by microdilution broth method; conditions: H 6966/08, 24 h
# Summary of the method: (§2)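 Mueller-Hinton broth microdilution (modified M07-A07), pH 7.4 (±0.2). Compounds dissolved in DMSO, tested at final 500 to 0.49 µmol/L. Inoculum in sterile water matched to 0.5 McFarland. Incubated in the dark, humid atmosphere, 35 °C, read at 24 and 48 h visually and at 540 nm. MIC taken as ≥95% growth reduction (IC95) versus control.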
# [16] = test system: Staphylococcus epidermidis; assay: Antibacterial activity against Staphylococcus epidermidis H 6966/08 after 48 hrs by microdilution broth method; conditions: H 6966/08, 48 h; summary of the method: as §2
# [17] = test system: Enterococcus sp.; assay: Antibacterial activity against Enterococcus sp. J 14365/08 after 24 hrs by microdilution broth method; conditions: J 14365/08, 24 h; summary of the method: as §2
# [18] = test system: Enterococcus sp.; assay: Antibacterial activity against Enterococcus sp. J 14365/08 after 48 hrs by microdilution broth method; conditions: J 14365/08, 48 h; summary of the method: as §2
# [19] = test system: Escherichia coli; assay: Antibacterial activity against Escherichia coli CCM4517 after 24 hrs by microdilution broth method; conditions: CCM4517, 24 h; summary of the method: as §2
# [20] = test system: Escherichia coli; assay: Antibacterial activity against Escherichia coli CCM4517 after 48 hrs by microdilution broth method; conditions: CCM4517, 48 h; summary of the method: as §2
# [21] = test system: Klebsiella pneumoniae; assay: Antibacterial activity against Klebsiella pneumoniae D 11750/08 after 24 hrs by microdilution broth method; conditions: D 11750/08, 24 h; summary of the method: as §2
# [22] = test system: Klebsiella pneumoniae; assay: Antibacterial activity against Klebsiella pneumoniae D 11750/08 after 48 hrs by microdilution broth method; conditions: D 11750/08, 48 h; summary of the method: as §2
# [23] = test system: Klebsiella pneumoniae; assay: Antibacterial activity against ESBL-positive Klebsiella pneumoniae J 14368/08 after 24 hrs by microdilution broth method; conditions: J 14368/08, 24 h; summary of the method: as §2
# [24] = test system: Klebsiella pneumoniae; assay: Antibacterial activity against ESBL-positive Klebsiella pneumoniae J 14368/08 after 48 hrs by microdilution broth method; conditions: J 14368/08, 48 h; summary of the method: as §2
# [25] = test system: Pseudomonas aeruginosa; assay: Antibacterial activity against Pseudomonas aeruginosa CCM 1961 after 24 hrs by microdilution broth method; conditions: CCM 1961, 24 h; summary of the method: as §2
# [26] = test system: Pseudomonas aeruginosa; assay: Antibacterial activity against Pseudomonas aeruginosa CCM 1961 after 48 hrs by microdilution broth method; conditions: CCM 1961, 48 h; summary of the method: as §2
# [27] = test system: Candida albicans; assay: Antifungal activity against Candida albicans ATCC 44859 after 24 hrs by microdilution broth method; conditions: ATCC 44859, 24 h
# Summary of the method: (§3)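 CLSI M27-A3 broth microdilution in RPMI 1640 with glutamine, buffered to pH 7.0 with MOPS; DMSO diluent. Yeast inoculum 5 × 10^3 ± 0.2 CFU/mL. Moulds grown on Sabouraud agar 3–10 days before spore harvest, final inoculum 0.5-5 × 10^4 CFU/mL, checked in a Bürker chamber. Incubated dark, humid, 35 °C, read at 24 and 48 h visually and at 540 nm. MIC taken as ≥80% (yeasts) or ≥50% (filamentous) growth reduction versus control.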
# [28] = test system: Candida albicans; assay: Antifungal activity against Candida albicans ATCC 44859 after 48 hrs by microdilution broth method; conditions: ATCC 44859, 48 h; summary of the method: as §3
# [29] = test system: Candida tropicalis; assay: Antifungal activity against Candida tropicalis 156 after 24 hrs by microdilution broth method; conditions: Candida tropicalis, 156, 24 h; summary of the method: as §3
# [30] = test system: Candida tropicalis; assay: Antifungal activity against Candida tropicalis 156 after 48 hrs by microdilution broth method; conditions: Candida tropicalis, 156, 48 h; summary of the method: as §3
# [31] = test system: Pichia kudriavzevii; assay: Antifungal activity against Candida krusei E28 after 24 hrs by microdilution broth method; conditions: E28, 24 h; summary of the method: as §3
# [32] = test system: Pichia kudriavzevii; assay: Antifungal activity against Candida krusei E28 after 48 hrs by microdilution broth method; conditions: E28, 48 h; summary of the method: as §3
# [33] = test system: Nakaseomyces glabratus; assay: Antifungal activity against Candida glabrata 20/I after 24 hrs by microdilution broth method; summary of the method: as §3
# [34] = test system: Nakaseomyces glabratus; assay: Antifungal activity against Candida glabrata 20/I after 48 hrs by microdilution broth method; summary of the method: as §3
# [35] = test system: Trichosporon asahii; assay: Antifungal activity against Trichosporon asahii 1188 after 24 hrs by microdilution broth method; conditions: Trichosporon asahii, 1188, 24 h; summary of the method: as §3
# [36] = test system: Trichosporon asahii; assay: Antifungal activity against Trichosporon asahii 1188 after 48 hrs by microdilution broth method; conditions: Trichosporon asahii, 1188, 48 h; summary of the method: as §3
# [37] = test system: Aspergillus fumigatus; assay: Antifungal activity against Aspergillus fumigatus 231 after 24 hrs by microdilution broth method; conditions: Aspergillus fumigatus, 231, 24 h; summary of the method: as §3
# [38] = test system: Aspergillus fumigatus; assay: Antifungal activity against Aspergillus fumigatus 231 after 48 hrs by microdilution broth method; conditions: Aspergillus fumigatus, 231, 48 h; summary of the method: as §3
# [39] = test system: Lichtheimia corymbifera; assay: Antifungal activity against Absidia corymbifera 272 after 24 hrs by microdilution broth method; conditions: Lichtheimia corymbifera, 272, 24 h; summary of the method: as §3
# [40] = test system: Lichtheimia corymbifera; assay: Antifungal activity against Absidia corymbifera 272 after 48 hrs by microdilution broth method; conditions: Lichtheimia corymbifera, 272, 48 h; summary of the method: as §3
# [41] = test system: Trichophyton mentagrophytes; assay: Antifungal activity against Trichophyton mentagrophytes 445 after 24 hrs by microdilution broth method; conditions: Trichophyton mentagrophytes, 445, 24 h
# [42] = test system: Trichophyton mentagrophytes; assay: Antifungal activity against Trichophyton mentagrophytes 445 after 48 hrs by microdilution broth method; conditions: Trichophyton mentagrophytes, 445, 48 h
SMILES,MIC [1],MIC [2],MIC [3],MIC [4],MIC [5],MIC [6],MIC [7],MIC [8],MIC [9],MIC [10],other results
O=C(Nc1cccc(I)c1)c1cccc([N+](=O)[O-])c1O,62.5 µM,62.5 µM,500 µM,500 µM,62.5 µM,125 µM,125 µM,125 µM,125 µM,125 µM,–
O=C(Nc1cccc([N+](=O)[O-])c1)c1cccc([N+](=O)[O-])c1O,62.5 µM,62.5 µM,> 500 µM,> 500 µM,62.5 µM,250 µM,250 µM,62.5 µM,250 µM,250 µM,–
O=C(Nc1cccc(Br)c1)c1cccc([N+](=O)[O-])c1O,62.5 µM,62.5 µM,250 µM,250 µM,62.5 µM,125 µM,125 µM,125 µM,125 µM,125 µM,–
O=C(Nc1ccc([N+](=O)[O-])c(C(F)(F)F)c1)c1cccc([N+](=O)[O-])c1O,16 µM,16 µM,250 µM,500 µM,32 µM,62.5 µM,125 µM,32 µM,62.5 µM,62.5 µM,–
NNC(=O)c1ccncc1 [ISONIAZID],0.5 µM,1 µM,> 250 µM,> 250 µM,> 250 µM,> 250 µM,> 250 µM,4 µM,8 µM,8 µM,–
O=C(Nc1cccc(F)c1)c1cccc([N+](=O)[O-])c1O,62.5 µM,62.5 µM,500 µM,500 µM,62.5 µM,125 µM,250 µM,125 µM,250 µM,250 µM,–
CC1(C)S[C@@H]2[C@H](NC(=O)Cc3ccccc3)C(=O)N2[C@H]1C(=O)O [PENICILLIN G],–,–,–,–,–,–,–,–,–,–,MIC [11]: 0.98 µM; MIC [12]: 0.98 µM; MIC [13]: 62.5 µM; MIC [14]: 125 µM; MIC [15]: 250 µM; MIC [16]: 250 µM; MIC [17]: 7.81 µM; MIC [18]: 15.6 µM; MIC [19]: 125 µM; MIC [20]: 125 µM; MIC [21]: 500 µM; MIC [22]: 500 µM; MIC [23]: > 500 µM; MIC [24]: > 500 µM; MIC [25]: > 500 µM; MIC [26]: > 500 µM
OC(Cn1cncn1)(Cn1cncn1)c1ccc(F)cc1F [FLUCONAZOLE],–,–,–,–,–,–,–,–,–,–,MIC [27]: 0.24 µM; MIC [28]: 0.24 µM; MIC [29]: > 500 µM; MIC [30]: > 500 µM; MIC [31]: 125 µM; MIC [32]: 250 µM; MIC [33]: 31.2 µM; MIC [34]: 500 µM; MIC [35]: 250 µM; MIC [36]: 500 µM; MIC [37]: > 500 µM; MIC [38]: > 500 µM; MIC [39]: > 500 µM; MIC [40]: > 500 µM; MIC [41]: 7.81 µM; MIC [42]: 125 µM
O=C(Nc1cccc(Cl)c1)c1cccc([N+](=O)[O-])c1O,62.5 µM,62.5 µM,500 µM,500 µM,62.5 µM,125 µM,250 µM,125 µM,125 µM,125 µM,–
O=C(Nc1ccc([N+](=O)[O-])cc1)c1cccc([N+](=O)[O-])c1O,32 µM,32 µM,125 µM,125 µM,32 µM,62.5 µM,125 µM,62.5 µM,125 µM,125 µM,–
